Screening results: PubChem BioAssay, several laboratories
G6PDH CS = L. mesenteroides G6PDH inhibitors, counter-screen for G6PDH-coupled screening assays, biochemical, Leuconostoc mesenteroides enzyme; 200,000 compounds, 0.12% hits; AID 1020, 2008; inhibition, % at 5 µM; glucose-6-phosphate dehydrogenase [Leuconostoc mesenteroides]; Purified L. mesenteroides G6PDH, diaphorase/resazurin coupled fluorescence, 45 min
Diaph act CS = compounds boosting diaphorase resazurin reduction – biochemical, uHTS, resorufin fluorescence, counter-screen for diaphorase-coupled primary assays, primary screen; Diaphorase/resazurin coupled assay, 16 min; active compounds read high; 1 = vehicle wells, 0 = NADH-free wells; activation factor at 20 µM; 190,000 compounds, 0.005% hits; AID 1229, 2008;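 active = diaphorase activity raised at least twofold by the compound at 20 µM; inactive = activation factor below 2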
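Assay system: bacterial diaphorase enzyme (C. kluyveri) / Input: enzyme 0.07 U/mL final / Medium: 50 mM HEPES pH 7.4 with 4.542 mM MgCl2, 0.005% Tween 20 / Doses: single compound dose of 20 µM, 1% DMSO final / Incubation: 16 min enzyme reaction, ambient temperature / Signal: fluorescence, excitation 544 nm and emission 590 nm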
WT yeast gro inh = growth inhibition of WT strain, primary screen, mitochondrial fusion inhibitor project, WT and mutant strains, chemical genetic. mitochondrial fusion phenotypic screen. inhibition, % at 10 µM. 190,000 compounds, 2.1% hits. AID 1362, 2008; in the data active = inhibition above about 58%; tested in S. cerevisiae
Diaph inh CS = diaphorase inhibitors and chemical oxidizers, primary screen, counter-screen for diaphorase-coupled primary assays, biochemical, uHTS, resorufin fluorescence; diaphorase resazurin-to-resorufin fluorescence, NADH, 16 min; bacterial (C. kluyveri) enzyme, not human; inhibition, % at 20 µM; 190,000 compounds, 0.69% hits;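 active = primary screen inhibition at 20 µM above a set limit, cut at about 50% in these data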;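 also: plate controls were DMSO with full reaction for no effect and wells lacking NADH for full effect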
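Test system: diaphorase enzyme from Clostridium kluyveri; amount: diaphorase at 0.14 U/mL in enzyme working solution; detection: fluorescence of resorufin formed from resazurin, Ex 544/Em 590 nm; times: reaction incubation of 16 min at room temperature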
Lmaj promast = Leishmania major promastigote growth inhibition, primary screen; AID 1063, 2008; inhibition, % at 10 µM; 200,000 compounds, 9% hits; Leishmania major promastigotes, resazurin fluorescence viability;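 also: promastigotes grown with compound for 44 hours at 28 °C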
* hit, by the source's call; / = no result given. The list is not random: actives were taken first. Their share in the collection is about 11%. Rule as the data show it, unless noted: active = inhibition above about 50%; inactive = the rest.

SMILES	G6PDH CS	Diaph act CS	WT yeast gro inh	Diaph inh CS	Lmaj promast
CCC(C)(C)c1ccc(OCCN2C(=O)NC(C)(C)C2=O)cc1	-2	0.9	-22	14	-5
C=CCN1C(=O)CS/C1=N\S(=O)(=O)c1ccc(Cl)cc1	2	1	12	2	1
C=CCNC(=O)c1ccc2c(c1)nnn2C	6	0.9	7	7	-5
Cc1ccc(C)c(OCc2nc3ccccc3[nH]2)c1	11	0.8	16	22	45
COC(=O)c1cc2sccc2n1Cc1nc(-c2ccc(OC)cc2)oc1C	-1	0.9	33	14	100*
O=C(Nc1ncc2c(n1)CC(c1ccco1)CC2=O)c1ccccc1 (centres undefined)	12	0.9	70*	11	1
CC(=O)Nc1ccc(N2CCN(Cc3ccccc3F)CC2)cc1	-8	0.8	-7	16	50*
CCOC(=O)C1(Cc2ccccc2)CCN(Cc2cccc3c2OCO3)CC1	7	0.8	17	21	66*
N#CC1=C(N)SC(N)=C(C#N)C1Cc1ccccc1	3	0.8	14	17	55*
CCOC(=O)c1cnc(-n2[nH]c(C)cc2=O)[nH]c1=O	8	0.8	-3	16	-10
Cn1nnnc1SCC(=O)Nc1cc(C(=O)O)cc(C(=O)O)c1	-1	0.9	-1	11	-1
C=C(C)COc1ccc(-c2nc(N)nc(C)c2Oc2ccccc2OC)c(O)c1	3	0.7	73*	29	21
c1ccc(-c2ccccc2OCCOCCN2CCCCC2)cc1	5	1	4	3	72*
COC(CN(C(=O)CCl)C(C(=O)NC1CCCCC1)c1ccc(C)cc1)OC (centres undefined)	4	0.9	10	13	72*
COc1cccc(/C=N\NC(=O)C2C(=O)NCC2c2ccccc2)c1O (centres undefined)	-4	0.9	3	12	96*
C/C(=N\NC(=O)C(C)n1nc(C)c([N+](=O)[O-])c1C)c1ccccc1O (centres undefined)	-3	0.9	-2	14	21
C/C(=N\N(Cc1ccccc1)c1ccccc1)c1cccnc1	0	0.9	39	10	17
S=C(NCCC1=CCCCC1)NCc1ccco1	-3	0.8	69*	20	0
COc1ccc(C(=O)Oc2cccc3cccnc23)cc1[N+](=O)[O-]	47	0.7	17	28	93*
COc1cccc(CN2CCN(Cc3ccc4c(NC(C)=O)cccc4n3)CC2CCO)c1 (centres undefined)	10	0.7	-1	26	-6
COc1cc(O)oc1C=Nc1ccc(C(F)(F)F)cc1	13	0.9	12	11	8
C/C(=C\C(=O)OCC(=O)NCc1ccccc1)C(=O)OCC(=O)NCc1ccccc1	13	1	0	-3	-2
Cc1ccc(N2CCC(N3CCN(C4CCCCC4)C(CCO)C3)CC2)cc1 (centres undefined)	6	0.9	8	9	53*
CCn1c(=O)c(-[n+]2ccccc2)c(O)c2ccccc21	-14	0.5	-11	53*	1
C/C(=N\N=C(N)N)c1ccc(Cl)cc1Cl	1	0.9	-8	7	43
SMILES	G6PDH CS	Diaph act CS	WT yeast gro inh	Diaph inh CS	Lmaj promast
c1ccc(-c2nc(NCCCn3ccnc3)c3oc4ccccc4c3n2)cc1	-4	1.1	-7	-13	100*
O=C(O)Cc1cn(Cc2ccc(F)cc2)c2ccccc12	2	0.9	3	8	-11
Cc1ccc(C(=O)N2CCN(c3ccccc3Cl)CC2)cc1[N+](=O)[O-]	-6	0.9	76*	13	-1
Cc1ccc(C(=O)NCCCN2CCOCC2)cc1N1CCCC1=O	-5	0.8	24	21	-2
CCC(CC)NC(=O)COC(=O)c1cccc(C)c1O	4	0.8	-2	21	-2
Cc1ccc(C(=O)Oc2ccc(Cl)c3cccnc23)cc1[N+](=O)[O-]	24	0.7	25	26	98*
